The record followed here is ChEMBL document CHEMBL4321803 (J Med Chem, 2019).

Structures are written as SMILES. The source made the active and inactive calls. The calls are words filed in the database; no cut-off is given here.

One may read the IC50 as the concentration that inhibits the measured activity by half.

Assay [1] in a line: Inhibition of bacterial class B1 metallo beta-lactamase IMP-1 assessed as reduction in breakdown of cephalosporin FC-5 after 10 mins by fluorescence method. Also noted: species or system Bacteria. The method in brief:
(§1)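 Enzyme levels: L1 50 pM, IMP-1 20 pM, NDM-1 20 pM, VIM-1 100 pM, VIM-2 500 pM. Inhibitor pre-incubated with enzyme 10 min. Initial rates by fluorescence (ex 380/em 460 nm). Four-parameter fit for IC50.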

A short description of assay [2]: Inhibition of bacterial class B1 metallo beta-lactamase NDM-1 assessed as reduction in breakdown of cephalosporin FC-5 after 10 mins by fluorescence method. Set-up: species or system Bacteria. The method in brief:
(§2)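 Enzyme levels: L1 50 pM, IMP-1 20 pM, NDM-1 20 pM, VIM-1 100 pM, VIM-2 500 pM. Inhibitor pre-incubated with enzyme 10 min. Four-parameter fit for IC50.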

Assay [3] in a line: Inhibition of bacterial class B1 metallo beta-lactamase VIM-1 assessed as reduction in breakdown of cephalosporin FC-5 after 10 mins by fluorescence method. Also noted: species or system Bacteria. The method in brief: as §2
The nature of assay [4]: Inhibition of bacterial class B1 metallo beta-lactamse VIM-2 assessed as reduction in breakdown of cephalosporin FC-5 after 10 mins by fluorescence method. Set-up: species or system Bacteria. The procedure, abridged:
as §1

The nature of assay [5]: Inhibition of Aeromonas hydrophila class B2 metallo beta-lactamse CphA assessed as reduction in meropenem hydrolysis after 10 mins by UV absorbance method.
The nature of assay [6]: Inhibition of Stenotrophomonas maltophilia class B3 metallo beta-lactamse L1 assessed as reduction in breakdown of cephalosporin FC-5 after 10 mins by fluorescence method. The method in brief: as §1
Assay [7] in a line: Inhibition of Pseudomonas aeruginosa class C serine beta-lactamase AmpC assessed as reduction in breakdown of cephalosporin FC-5 after 10 mins by fluorescence method. The procedure, abridged: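 AmpC at 500 pM was pre-incubated with inhibitor for 10 min at room temperature in phosphate buffer, pH 7.4, with 0.01% (v/v) Triton X-100, then given 5 μM FC5. Initial hydrolysis rates were read by fluorescence (ex 380 nm, em 460 nm), and IC50 was taken from a four-parameter log(inhibitor) vs response fit.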

Assay [8] is described as follows: Inhibition of bacterial class D serine beta-lactamase OXA-10 assessed as reduction in breakdown of cephalosporin FC-5 after 10 mins by fluorescence method. Also noted: species or system Bacteria. The method in brief:
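Run in SBL buffer (phosphate pH 7.4, 0.01% v/v Triton X-100) at room temperature with 5 μM FC5. Enzyme levels: OXA-10 250 pM, OXA-48 12.5 nM. Enzyme pre-incubated with inhibitor 10 min. Initial rates by fluorescence (ex 380/em 460 nm). IC50 from a four-parameter log(inhibitor) fit.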

Assay [9] can be described thus: Inhibition of bacterial class D serine beta-lactamase OXA-10 assessed as reduction in breakdown of cephalosporin FC-5 in presence of aqueous sodium bicarbonate after 10 mins by fluorescence method. Set-up: species or system Bacteria. The method in brief:
(§3)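 SBL buffer (phosphate pH 7.4, 0.01% v/v Triton X-100) supplemented with 100 mM NaHCO3, room temperature, FC5 5 μM. Enzyme levels: OXA-10 250 pM, OXA-48 12.5 nM. Inhibitor pre-incubated with enzyme 10 min. Initial rates by fluorescence at 380/460 nm. IC50 from a four-parameter fit.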

Assay [10] is described as follows: Inhibition of bacterial class D serine beta-lactamase OXA-48 assessed as reduction in breakdown of cephalosporin FC-5 in presence of aqueous sodium bicarbonate after 10 mins by fluorescence method. Set-up: species or system Bacteria. The method in brief: as §3
Assay [11] is described as follows: Inhibition of bacterial class D serine beta-lactamase OXA-48 assessed as reduction in breakdown of cephalosporin FC-5 after 10 mins by fluorescence method. Also noted: species or system Bacteria. The method in brief: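 Run in SBL buffer (phosphate pH 7.4, 0.01% v/v Triton X-100) at room temperature with 5 μM FC5. Enzyme pre-incubated with inhibitor 10 min. IC50 from a four-parameter log(inhibitor) fit.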

The subject of the next assay is Bacteria. Nature of the assay: Reversible inhibition of bacterial class B1 metallo beta-lactamase NDM-1 assessed as reduction in breakdown of cephalosporin FC-5 after 15 to 180 mins by fluorescence method.
For assay [12], the system named is Escherichia coli. The experiment in a line: Inhibition of metallo beta-lactamase NDM-1 in Escherichia coli S117 assessed as potentiation of cefepime-induced antibacterial activity by measuring cefepime MIC at 10 ug/ml by agar dilution method (Rvb > 64 ug/ml). The method in brief:
(§4)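 Agar dilution MIC of meropenem or cefepime combined with the inhibitor, against NDM-1-producing clinical isolates of E. coli and K. pneumoniae. Interpreted per EUCAST/CLSI guidelines. Reference strain MICs within ±1 log2 dilution of reference values.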

Assay [13] deals with Escherichia coli. Nature of the assay: Inhibition of metallo beta-lactamase NDM-1 in Escherichia coli IR57 assessed as potentiation of cefepime-induced antibacterial activity by measuring cefepime MIC at 10 ug/ml by agar dilution method (Rvb > 64 ug/ml). The method in brief: as §4
(In agar dilution the substance is mixed into plates at graded concentrations.)

The target of assay [14] is Metallo-beta-lactamase type 2 (Klebsiella pneumoniae) (UniProt C7C422). The experiment in a line: Inhibition of metallo beta-lactamase NDM-1 in Klebsiella pneumoniae B68-1 assessed as potentiation of cefepime-induced antibacterial activity by measuring cefepime MIC at 10 ug/ml by agar dilution method (Rvb > 64 ug/ml). The method in brief: as §4
Sequence of Metallo-beta-lactamase type 2 (Klebsiella pneumoniae) (C7C422 whole entry): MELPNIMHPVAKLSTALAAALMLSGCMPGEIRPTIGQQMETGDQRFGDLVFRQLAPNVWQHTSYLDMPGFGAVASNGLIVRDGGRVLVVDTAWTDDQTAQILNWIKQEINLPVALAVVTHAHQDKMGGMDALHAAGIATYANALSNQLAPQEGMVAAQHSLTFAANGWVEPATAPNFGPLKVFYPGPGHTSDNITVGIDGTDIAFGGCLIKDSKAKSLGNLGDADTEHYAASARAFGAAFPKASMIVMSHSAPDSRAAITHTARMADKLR
The target is the same in assay [15]. Nature of the assay: Inhibition of metallo beta-lactamase NDM-1 in Klebsiella pneumoniae IR43 assessed as potentiation of cefepime-induced antibacterial activity by measuring cefepime MIC at 10 ug/ml by agar dilution method (Rvb > 64 ug/ml). The procedure, abridged: as §4
Assay [16] deals with Escherichia coli. Nature of the assay: Inhibition of metallo beta-lactamase NDM-1 in Escherichia coli 91N assessed as potentiation of cefepime-induced antibacterial activity by measuring cefepime MIC at 10 ug/ml by agar dilution method (Rvb > 64 ug/ml). The method in brief: as §4
Assay [17] concerns Escherichia coli. Nature of the assay: Inhibition of metallo beta-lactamase NDM-1 in Escherichia coli S117 assessed as potentiation of meropenem-induced antibacterial activity by measuring meropenem MIC at 10 ug/ml by agar dilution method (Rvb > 64 ug/ml). The method in brief: as §4
Assay [18] deals with Escherichia coli. Nature of the assay: Inhibition of metallo beta-lactamase NDM-1 in Escherichia coli IR57 assessed as potentiation of meropenem-induced antibacterial activity by measuring meropenem MIC at 10 ug/ml by agar dilution method (Rvb > 64 ug/ml). The method in brief:
as §4

For assay [19], the target named is Metallo-beta-lactamase type 2 (Klebsiella pneumoniae) (UniProt C7C422). Nature of the assay: Inhibition of metallo beta-lactamase NDM-1 in Klebsiella pneumoniae B68-1 assessed as potentiation of meropenem-induced antibacterial activity by measuring meropenem MIC at 10 ug/ml by agar dilution method (Rvb > 64 ug/ml). The method in brief: as §4
In assay [20] the test system is Escherichia coli. The experiment in a line: Inhibition of metallo beta-lactamase NDM-1 in Escherichia coli 91N assessed as potentiation of meropenem-induced antibacterial activity by measuring meropenem MIC at 10 ug/ml by agar dilution method (Rvb > 64 ug/ml). The procedure, abridged:
as §4

The next assay deals with Beta-lactamase OXA-10 (Pseudomonas aeruginosa, UniProt P14489). The experiment in a line: Inhibition of Pseudomonas aeruginosa class D serine beta-lactamase OXA-10 expressed in Escherichia coli BL21(DE3) cells assessed as reduction in breakdown of cephalosporin FC-5 in presence of aqueous sodium bicarbonate after 10 to 300 mins by fluorescence method.
Sequence of Beta-lactamase OXA-10 (P14489 whole entry): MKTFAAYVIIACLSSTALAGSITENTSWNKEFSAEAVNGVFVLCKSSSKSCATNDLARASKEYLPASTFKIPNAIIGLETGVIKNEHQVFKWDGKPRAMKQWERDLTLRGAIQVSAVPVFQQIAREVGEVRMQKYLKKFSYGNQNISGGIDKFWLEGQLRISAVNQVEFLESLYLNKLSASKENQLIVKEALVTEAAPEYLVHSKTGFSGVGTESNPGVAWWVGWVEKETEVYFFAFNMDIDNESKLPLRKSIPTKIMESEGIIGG
Assay [21] in a line: Inhibition of recombinant bacterial class B1 metallo beta-lactamase IMP-1 expressed in Escherichia coli assessed as reduction in breakdown of cephalosporin FC-5 preincubated for 10 mins followed by cephalosporin FC-5 addition by fluorescence method. Also noted: species or system Bacteria. The procedure, abridged: as §1
Assay [22] is described as follows: Inhibition of recombinant bacterial class B1 metallo beta-lactamase NDM-1 expressed in Escherichia coli assessed as reduction in breakdown of cephalosporin FC-5 preincubated for 10 mins followed by cephalosporin FC-5 addition by fluorescence method. Set-up: species or system Bacteria. The method in brief: as §1
Assay [23] is described as follows: Inhibition of Pseudomonas aeruginosa PAO1 class C serine beta-lactamase N-terminal His- tagged AmpC expressed in Escherichia coli BL21(DE3) cells assessed as reduction in breakdown of cephalosporin FC-5 preincubated for 10 to 300 mins followed by cephalosporin FC-5 addition by fluorescence method.
Assay [24] is described as follows: Inhibition of Klebsiella pneumoniae class D serine beta-lactamase N-terminal His-tagged OXA-48 expressed in Escherichia coli BL21(DE3) cells assessed as reduction in breakdown of cephalosporin FC-5 in presence of aqueous sodium bicarbonate after 10 to 300 mins by fluorescence method.

As for `O=C(O)C[C@@H]1CC[C@H](NC(=O)Cc2cccs2)B(O)O1` [VABORBACTAM], the half-maximal inhibitory concentration (IC50) in assay [1] was found to be 126000 nM; in assay [2], 631000 nM; in assay [3] it was 398000 nM; in assay [4], 316000 nM; in assay [5] it was 631000 nM; in assay [6] it was 336000 nM. Further, the IC50 in [7] was 5000 nM; in [8] it was over 400000 nM; in [9] it was over 400000 nM; in assay [10], 32000 nM.
In the case of `NCCN[C@H]1CC[C@H](CC(=O)N[C@H]2Cc3cccc(C(=O)O)c3OB2O)CC1`, the 50% inhibitory concentration (IC50) is 2510 nM in [1]; 0.5 nM in [4]; 2510 nM in assay [5]; over 10000 nM in assay [6]; 301 nM in assay [7]; 234 nM in assay [8]. The concentration for half-maximal inhibition (IC50) in assay [9] turned out to be 645 nM; in [11] it was 537 nM; in assay [10] it was 2390 nM. Moreover, the inhibition result with Bacteria was “Active”. Further, the MIC came to 16 µg/mL in the assay on Escherichia coli [12]; 8 µg/mL in the assay on Escherichia coli [13]; 0.5 µg/mL in assay [14]; 0.5 µg/mL in [15]; 4 µg/mL with Escherichia coli [16]; 1 µg/mL in the assay with Escherichia coli [17]. Besides, the MIC in the assay on Escherichia coli [18] came to 0.5 µg/mL; in [19], 0.5 µg/mL; in the assay on Escherichia coli [20], 0.125 µg/mL.
Turning to `NCc1ccc(C(=O)N[C@H]2Cc3cccc(C(=O)O)c3OB2O)cc1`, the IC50 at Beta-lactamase OXA-10 is 5100 nM; in assay [3], 85 nM; in assay [5], over 100000 nM; in assay [21], 1000 nM; in assay [22], 29 nM; in assay [23], 120 nM. In addition, in assay [24], the half-inhibitory concentration (IC50) is 2600 nM.
